Measured values taken from ChEMBL document CHEMBL1212735, “Metronidazole resistance in Prevotella spp. and description of a new nim gene in Prevotella baroniae” (2010).
Converted amounts (≈) assume the structure as drawn.

Key:
Type in all cases: functional
[1] = test system: Prevotella bivia; assay: Antimicrobial activity against slow growing colonies of Prevotella bivia LBN 365 deficient in nim gene assessed as inhibition of growth at 48 hrs by agar dilution method; settings: LBN 365, 48 h
In short: (§1)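 Metronidazole MIC by agar dilution per CLSI M11-A7 on brucella agar with 5% sheep blood, hemin and vitamin K1. Plates incubated anaerobically at 35°C and read at 48 h, with a second reading after a further 72 h. B. fragilis ATCC 25285T and B. thetaiotaomicron ATCC 29741 served as controls. Done in duplicate; EUCAST breakpoints applied (S ≤4, R ≥8 μg/ml).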

[2] = test system: Prevotella baroniae; assay: Antimicrobial activity against Prevotella baroniae LBN 430 expressing nimI gene assessed as inhibition of growth after three consecutive subcultures on compound free medium by agar dilution method; settings: Segatella baroniae
In short: (§2)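 Stability of induced resistance: metronidazole-selected isolates were subcultured three consecutive times on drug-free brucella blood agar (5% sheep blood, hemin, vitamin K1) under anaerobic conditions, then MIC was redetermined by CLSI agar dilution. Resistance was called stable if the MIC held within ±1 dilution. Duplicate experiments.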

[3] = test system: Bacteroides fragilis; assay: Antimicrobial activity against Bacteroides fragilis ATCC 25285T deficient in nimI gene assessed as inhibition of growth after several passages on plates containing increasing concentration of compound by agar dilution method
In short: (§3)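 Induction of metronidazole resistance: bacterial suspensions inoculated onto brucella blood agar (5% sheep blood, hemin, vitamin K1) containing metronidazole at increasing concentrations, grown anaerobically at 37°C. Colonies growing at the highest concentration were retested for MIC by CLSI agar dilution on the same agar. Duplicate experiments.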

[4] = test system: Prevotella baroniae; assay: Antimicrobial activity against Prevotella baroniae LBN 427 expressing nim gene assessed as inhibition of growth at 48 hrs by agar dilution method; settings: Segatella baroniae, LBN 427, 48 h
In short: (§4)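 Metronidazole MIC by agar dilution (CLSI M11-A7) on brucella agar with 5% sheep blood, hemin and vitamin K1. Plates were read after 48 h at 35°C under anaerobic conditions. Susceptible was MIC ≤ 4 μg/ml and resistant MIC ≥ 8 μg/ml (EUCAST). B. fragilis ATCC 25285T and B. thetaiotaomicron ATCC 29741 were run as controls. Duplicate assays.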

[5] = test system: Prevotella bivia; assay: Antimicrobial activity against Prevotella bivia LBN 332 deficient in nimI gene assessed as inhibition of growth after three consecutive subcultures on compound free medium by agar dilution method; in short: as §2
[6] = test system: Prevotella bivia; assay: Antimicrobial activity against slow growing colonies of Prevotella bivia LBP 51 deficient in nim gene assessed as inhibition of growth at 48 hrs by agar dilution method; settings: LBP 51, 48 h; in short: as §1
[7] = test system: Prevotella baroniae; assay: Antimicrobial activity against Prevotella baroniae LBN 430 expressing nim gene assessed as inhibition of growth at 48 hrs by agar dilution method; settings: Segatella baroniae, LBN 430, 48 h; in short: as §4
[8] = test system: Prevotella bivia; assay: Antimicrobial activity against slow growing colonies of Prevotella bivia LBN 333 deficient in nim gene assessed as inhibition of growth at 48 hrs by agar dilution method; settings: LBN 333, 48 h
In short: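 Slowly growing colonies inside the Etest inhibition zone, seen after prolonged incubation (an additional 72 h after the 48 h reading), were subcultured without antibiotic. They were then retested for metronidazole MIC by agar dilution on supplemented brucella blood agar under anaerobic conditions.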

[9] = test system: Prevotella bivia; assay: Antimicrobial activity against slow growing colonies of Prevotella bivia LBN 374 deficient in nim gene assessed as inhibition of growth at 48 hrs by agar dilution method; settings: LBN 374, 48 h; in short: as §1
[10] = test system: Prevotella bivia; assay: Antimicrobial activity against slow growing colonies of Prevotella bivia LBP 78 deficient in nim gene assessed as inhibition of growth at 48 hrs by agar dilution method; settings: LBP 78, 48 h; in short: as §1
[11] = test system: Prevotella bivia; assay: Antimicrobial activity against Prevotella bivia LBN 331 deficient in nim gene assessed as inhibition of growth at 48 hrs by agar dilution method; settings: LBN 331, 48 h; in short: as §4
[12] = test system: Prevotella bivia; assay: Antimicrobial activity against Prevotella bivia LBP 52 deficient in nim gene assessed as inhibition of growth at 48 hrs by agar dilution method; settings: LBP 52, 48 h; in short: as §4
[13] = test system: Prevotella bivia; assay: Antimicrobial activity against Prevotella bivia LBP 51 deficient in nim gene assessed as inhibition of growth at 48 hrs by agar dilution method; settings: LBP 51, 48 h; in short: as §4
[14] = test system: Prevotella baroniae; assay: Antimicrobial activity against Prevotella baroniae LBN 427 expressing nimI gene assessed as inhibition of growth after several passages on plates containing increasing concentrations of compound by agar dilution method; settings: Segatella baroniae; in short: as §3
[15] = test system: Prevotella nanceiensis; assay: Antimicrobial activity against slow growing colonies of Prevotella nanceiensis LBN 293b deficient in nim gene assessed as inhibition of growth at 48 hrs by agar dilution method; settings: Hoylesella nanceiensis; in short: as §1
[16] = test system: Bacteroides fragilis; assay: Antimicrobial activity against Bacteroides fragilis ATCC 25285T deficient in nimI gene assessed as inhibition of growth at 48 hrs by agar dilution method; in short: as §4
[17] = test system: Prevotella bivia; assay: Antimicrobial activity against slow growing colonies of Prevotella bivia LBP 4 deficient in nim gene assessed as inhibition of growth at 48 hrs by agar dilution method; settings: LBP 4, 48 h; in short: as §1
[18] = test system: Prevotella bivia; assay: Antimicrobial activity against Prevotella bivia LBN 445 deficient in nim gene assessed as inhibition of growth at 48 hrs by agar dilution method; settings: LBN 445, 48 h
In short: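 Agar dilution MIC on brucella agar with 5% sheep blood, hemin and vitamin K1, following CLSI M11-A7. Plates read after 48 h at 35°C under anaerobic conditions, with B. fragilis ATCC 25285T and B. thetaiotaomicron ATCC 29741 as controls. Assays in duplicate. Isolates kept at −80°C in brucella broth with 15% glycerol. Interpretation used EUCAST breakpoints (S ≤4, R ≥8 μg/ml).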

[19] = test system: Prevotella baroniae; assay: Antimicrobial activity against Prevotella baroniae LBN 430 expressing nimI gene assessed as inhibition of growth after several passages on plates containing increasing concentrations of compound by agar dilution method; settings: Segatella baroniae; in short: as §3
[20] = test system: Prevotella bivia; assay: Antimicrobial activity against Prevotella bivia LBN 334 deficient in nim gene assessed as inhibition of growth at 48 hrs by agar dilution method; settings: LBN 334, 48 h; in short: as §4
[21] = test system: Prevotella bivia; assay: Antimicrobial activity against Prevotella bivia LBP 69 deficient in nim gene assessed as inhibition of growth at 48 hrs by agar dilution method; settings: LBP 69, 48 h; in short: as §4
[22] = test system: Prevotella baroniae; assay: Antimicrobial activity against Prevotella baroniae LBN 475 expressing nimI gene assessed as inhibition of growth after three consecutive subcultures on compound free medium by agar dilution method; settings: Segatella baroniae; in short: as §2
[23] = test system: Prevotella buccae; assay: Antimicrobial activity against Prevotella buccae LBN 465 deficient in nimI gene assessed as inhibition of growth after several passages on plates containing increasing concentration of compound by agar dilution method; settings: Segatella buccae; in short: as §3
[24] = test system: Prevotella bivia; assay: Antimicrobial activity against Prevotella bivia LBN 350 deficient in nim gene assessed as inhibition of growth at 48 hrs by agar dilution method; settings: LBN 350, 48 h; in short: as §4
[25] = test system: Prevotella nanceiensis; assay: Antimicrobial activity against Prevotella nanceiensis LBN 293b deficient in nimI gene assessed as inhibition of growth after three consecutive subcultures on compound free medium by agar dilution method; settings: Hoylesella nanceiensis; in short: as §2
[26] = test system: Prevotella baroniae; assay: Antimicrobial activity against Prevotella baroniae LBN 432 expressing nimI gene assessed as inhibition of growth after three consecutive subcultures on compound free medium by agar dilution method; settings: Segatella baroniae; in short: as §2
[27] = test system: Prevotella nanceiensis; assay: Antimicrobial activity against slow growing colonies of Prevotella nanceiensis LBN 297 deficient in nim gene assessed as inhibition of growth at 48 hrs by agar dilution method; settings: Hoylesella nanceiensis, LBN 297, 48 h; in short: as §1

In the case of `Cc1ncc([N+](=O)[O-])n1CCO` [METRONIDAZOLE], the MIC [1] is reported as 8 µg/mL (≈ 46.7 µM), the MIC [2] is reported as 128 µg/mL (≈ 748 µM) and the MIC [3] is reported as 256 µg/mL (≈ 1500 µM). It also gave an MIC [4] of 4 µg/mL (≈ 23.4 µM), an MIC [5] greater than 256 µg/mL and an MIC [6] of 32 µg/mL (≈ 187 µM). It also gave an MIC [7] of 4 µg/mL (≈ 23.4 µM), an MIC [8] of 32 µg/mL (≈ 187 µM) and an MIC [9] of 8 µg/mL (≈ 46.7 µM). The MIC [10] was 8 µg/mL (≈ 46.7 µM), the MIC [11] was 2 µg/mL (≈ 11.7 µM) and the MIC [12] was 4 µg/mL (≈ 23.4 µM). The MIC [13] was 2 µg/mL (≈ 11.7 µM), the MIC [14] was 128 µg/mL (≈ 748 µM) and the MIC [15] was 32 µg/mL (≈ 187 µM). The MIC [16] was 0.5 µg/mL (≈ 2.92 µM), the MIC [17] was 32 µg/mL (≈ 187 µM) and the MIC [18] was 0.5 µg/mL (≈ 2.92 µM). For the same molecule, the MIC [19] was 128 µg/mL (≈ 748 µM), the MIC [20] was 2 µg/mL (≈ 11.7 µM) and the MIC [21] was 2 µg/mL (≈ 11.7 µM). The MIC [22] was 256 µg/mL (≈ 1500 µM), the MIC [23] was 128 µg/mL (≈ 748 µM) and the MIC [24] was 2 µg/mL (≈ 11.7 µM). The MIC [25] was 256 µg/mL (≈ 1500 µM), the MIC [26] was 64 µg/mL (≈ 374 µM) and the MIC [27] was 16 µg/mL (≈ 93.5 µM).
